This assay has as its system Igrov ABCG2 cells + mitoxantrone, trypan blue viability, 3 d. Kind of assay: ABCG2-mediated mitoxantrone resistance reversal, SAR follow-up, Igrove cells, trypan blue, SAR set 2 (AID 504477). Summed up: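 Technique – trypan blue exclusion with light-microscope cell counting · Test system – ABCG2-expressing Igrove cells · Quantity – 100,000 cells per mL · Timing – 3-day exposure of cells to test compound · Dosing – compound range 1-100 µM · Reagent – mitoxantrone selective agent at one fixed concentration · Measure – compound level halving cell viability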

The values that follow come from PubChem BioAssay AID504477 (NMMLSC, 2011).

The source made the active and inactive calls.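 Rule for the calls: active = compounds whose self-toxic dose exceeds tenfold the dose that restores mitoxantrone killing of resistant cells; inactive = the rest.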

For the molecule `COc1cccc(-c2cc3nc(-c4ccco4)cc(N4CCN(C(C)=O)CC4)n3n2)c1`, the CC50 (commonly the concentration at which the toxic effect on the cells reaches its halfway point) is above 100 µM.

For the molecule `COc1ccc(-c2cc3nc(-c4ccco4)cc(N4CCN(C(=O)c5ccoc5)CC4)n3n2)cc1`, the CC50 is above 100 µM.

For `CC(=O)N1CCN(c2cc(-c3ccco3)nc3cc(-c4cccc(Cl)c4)nn23)CC1`, the CC50 was above 100 µM.

For `COc1ccccc1-c1cc(N2CCN(C(=O)c3ccoc3)CC2)n2nc(-c3ccccc3)cc2n1`, the CC50 was > 7.62 µM (inactive).

As to `O=C(c1ccoc1)N1CCN(c2cc(-c3ccco3)nc3cc(-c4ccco4)nn23)CC1`, the CC50 was above 100 µM.

Regarding `CC(=O)N1CCN(c2cc(-c3ccco3)nc3cc(-c4ccccc4)nn23)CC1`, the CC50 was above 100 µM.
